Where a SMILES comes first, the peptide text is derived from it. [ ]: non-standard residue; d: D form. ξ: configuration not given here. ξBip = NC(Cc1ccc(-c2ccccc2)cc1)C(=O)O; ξDip = NC(C(=O)O)C(c1ccccc1)c1ccccc1
How the values were obtained:
[1] = Cytotoxicity against human Hs 445 cells assessed as inhibition of cell proliferation incubated for 4 hrs by MTS assay; format: functional, cell-based; details: Hs 445, 4 h
Outline: (§1)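 Cells grown in RPMI-1640 with 2 mM L-glutamine and 10% FBS, plated, then held 24 h at 37 °C. Adherent lines washed once in FBS-free medium. Cells exposed 4 h at 37 °C, 5% CO2 in FBS-free medium to 10 concentrations (1/4 steps, 400 μM top). 1% Triton X-100 served as positive control. MTS/PMS added for 2 h, then OD 490 nm read. IC50 from semilog curves; three independent experiments, quadruplicate wells.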

CEM-VLB = assay: Cytotoxicity against human CCRF-CEM/VLB cells assessed as inhibition of cell proliferation incubated for 4 hrs by MTS assay; format: functional, cell-based; outline: as §1
RPMI-8226 = assay: Cytotoxicity against human RPMI-8226 cells assessed as inhibition of cell proliferation incubated for 4 hrs by MTS assay; format: functional, cell-based; details: RPMI-8226, 4 h; outline: as §1
A498 = assay: Cytotoxicity against human A498 cells assessed as inhibition of cell proliferation incubated for 4 hrs by MTS assay; format: functional, cell-based; details: A498, 4 h; outline: as §1
[2] = Cytotoxicity against human HUVEC-C cells assessed as inhibition of cell proliferation incubated for 4 hrs by MTS assay; format: toxicity, cell-based; outline: as §1
[3] = Cytotoxicity against human MINO cells assessed as inhibition of cell proliferation incubated for 4 hrs by MTS assay; format: functional, cell-based; outline: as §1
HepG2 = assay: Cytotoxicity against human HepG2 cells assessed as inhibition of cell proliferation incubated for 4 hrs by MTS assay; format: functional, cell-based; details: HepG2, 4 h; outline: as §1
SK-OV-3 = assay: Cytotoxicity against human SK-OV-3 cells assessed as inhibition of cell proliferation incubated for 4 hrs by MTS assay; format: functional, cell-based; details: SK-OV-3, 4 h; outline: as §1
HL60/ADR = assay: Cytotoxicity against human HL60/ADR cells assessed as inhibition of cell proliferation incubated for 4 hrs by MTS assay; format: functional, cell-based; outline: as §1
NCI-H460 = assay: Cytotoxicity against human NCI-H460 cells assessed as inhibition of cell proliferation incubated for 4 hrs by MTS assay; format: functional, cell-based; details: NCI-H460, 4 h; outline: as §1
[4] = Cytotoxicity against human IGROV(CDDP) cells assessed as inhibition of cell proliferation incubated for 4 hrs by MTS assay; format: functional, cell-based; outline: as §1
Malme-3M = assay: Cytotoxicity against human Malme-3M cells assessed as inhibition of cell proliferation incubated for 4 hrs by MTS assay; format: functional, cell-based; outline: as §1
MCF7 [5] = assay: Cytotoxicity against human MCF7 cells transfected with MDR1 assessed as inhibition of cell proliferation incubated for 4 hrs by MTS assay; format: functional, cell-based; details: MCF7, 4 h; outline: as §1
MDA-MB-231 = assay: Cytotoxicity against human MDA-MB-231 cells assessed as inhibition of cell proliferation incubated for 4 hrs by MTS assay; format: functional, cell-based; details: MDA-MB-231, 4 h; outline: as §1
K562 = assay: Cytotoxicity against human K562 cells assessed as inhibition of cell proliferation incubated for 4 hrs by MTS assay; format: functional, cell-based; details: K562, 4 h; outline: as §1
OVCAR-3 = assay: Cytotoxicity against human OVCAR-3 cells assessed as inhibition of cell proliferation incubated for 4 hrs by MTS assay; format: functional, cell-based; details: OVCAR-3, 4 h; outline: as §1
KARPAS-299 = assay: Cytotoxicity against human KARPAS-299 cells assessed as inhibition of cell proliferation incubated for 4 hrs by MTS assay; format: functional, cell-based; details: KARPAS-299, 4 h; outline: as §1
[6] = Cytotoxicity against human U-87 MG cells assessed as inhibition of cell proliferation incubated for 4 hrs by MTS assay; format: functional, cell-based, U-87MG ATCC; outline: as §1
Toledo = assay: Cytotoxicity against human Toledo cells assessed as inhibition of cell proliferation incubated for 4 hrs by MTS assay; format: functional, cell-based; outline: as §1
Raji = assay: Cytotoxicity against human Raji cells assessed as inhibition of cell proliferation incubated for 4 hrs by MTS assay; format: functional, cell-based; outline: as §1
A-431 = assay: Cytotoxicity against human A-431 cells assessed as inhibition of cell proliferation incubated for 4 hrs by MTS assay; format: functional, cell-based; details: A-431, 4 h; outline: as §1
HT-29 = assay: Cytotoxicity against human HT-29 cells assessed as inhibition of cell proliferation incubated for 4 hrs by MTS assay; format: functional, cell-based; details: HT-29, 4 h; outline: as §1
A20 = assay: Cytotoxicity against mouse A20 lymphoma cells assessed as inhibition of cell proliferation incubated for 4 hrs by MTT assay; format: functional, cell-based; details: A20, 4 h
Outline: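 Murine A20 cells cultured in RPMI-1640 with 2 mM L-glutamine, 1.5 g/L sodium bicarbonate, 4.5 g/L glucose, 10 mM HEPES, 1.0 mM sodium pyruvate, 0.05 mM 2-mercaptoethanol and 10% FBS, without antibiotics, at 37 °C, 5% CO2. IC50 from three or more independent measurements, given as mean ± SD.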

CCRF-CEM = assay: Cytotoxicity against human CCRF-CEM cells assessed as inhibition of cell proliferation incubated for 4 hrs by MTS assay; format: functional, cell-based; outline: as §1
Daudi = assay: Cytotoxicity against human Daudi cells assessed as inhibition of cell proliferation incubated for 4 hrs by MTS assay; format: functional, cell-based; outline: as §1
[7] = Cytotoxicity against human MRC5 cells assessed as inhibition of cell proliferation incubated for 4 hrs by MTT assay; format: toxicity, cell-based
Outline: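 MRC-5 human embryonic lung fibroblasts cultured in MEM with 2 mM L-glutamine and 10% FBS, without antibiotics, at 37 °C in humidified 5% CO2. Cultures were tested for mycoplasma. IC50 from three or more independent measurements, given as mean ± SD.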

HCT-116 = assay: Cytotoxicity against human HCT-116 cells assessed as inhibition of cell proliferation incubated for 4 hrs by MTS assay; format: functional, cell-based; details: HCT-116, 4 h; outline: as §1
SU-DHL-1 = assay: Cytotoxicity against human SU-DHL-1 cells assessed as inhibition of cell proliferation incubated for 4 hrs by MTS assay; format: functional, cell-based; details: SU-DHL-1, 4 h; outline: as §1
A549 = assay: Cytotoxicity against human A549 cells assessed as inhibition of cell proliferation incubated for 4 hrs by MTS assay; format: functional, cell-based; details: A549, 4 h; outline: as §1
MCF7 [8] = assay: Cytotoxicity against human MCF7 cells assessed as inhibition of cell proliferation incubated for 4 hrs by MTS assay; format: functional, cell-based; details: MCF7, 4 h; outline: as §1
T47D = assay: Cytotoxicity against human T47D cells assessed as inhibition of cell proliferation incubated for 4 hrs by MTS assay; format: functional, cell-based; outline: as §1
U-937 = assay: Cytotoxicity against human U-937 cells assessed as inhibition of cell proliferation incubated for 4 hrs by MTS assay; format: functional, cell-based; details: U-937, 4 h; outline: as §1
COLO 205 = assay: Cytotoxicity against human COLO 205 cells assessed as inhibition of cell proliferation incubated for 4 hrs by MTS assay; format: functional, cell-based; details: COLO 205, 4 h; outline: as §1
PANC-1 = assay: Cytotoxicity against human PANC-1 cells assessed as inhibition of cell proliferation incubated for 4 hrs by MTS assay; format: functional, cell-based; details: PANC-1, 4 h; outline: as §1
NAMALVA = assay: Cytotoxicity against human NAMALVA cells assessed as inhibition of cell proliferation incubated for 4 hrs by MTS assay; format: functional, cell-based; outline: as §1
SK-MEL-2 = assay: Cytotoxicity against human SK-MEL-2 cells assessed as inhibition of cell proliferation incubated for 4 hrs by MTS assay; format: functional, cell-based; details: SK-MEL-2, 4 h; outline: as §1
HL-60 = assay: Cytotoxicity against human HL-60 cells assessed as inhibition of cell proliferation incubated for 4 hrs by MTS assay; format: functional, cell-based; details: HL-60, 4 h; outline: as §1
SK-HEP1 = assay: Cytotoxicity against human SK-HEP1 cells assessed as inhibition of cell proliferation incubated for 4 hrs by MTS assay; format: functional, cell-based; details: SK-HEP1, 4 h; outline: as §1

NCCCC[C@H](NC(=O)[C@H](Cc1c[nH]c2ccccc12)NC(=O)[C@H](Cc1c[nH]c2ccccc12)NC(=O)[C@H](CCCCN)NC(=O)[C@H](CCCCN)NC(=O)[C@H](Cc1c[nH]c2ccccc12)NC(=O)C(Cc1ccc(-c2ccccc2)cc1)NC(=O)[C@H](CCCCN)NC(=O)[C@@H](N)CCCCN)C(N)=O (stereo partly specified) (H-KK[ξBip]WKKWWK-NH2)
IC50 [1]: 4.2 µM | IC50 (CEM-VLB): 5.7 µM | IC50 (RPMI-8226): 4 µM | IC50 (A498): 7.9 µM | IC50 at 4 h [2]: 37.9 µM | IC50 [3]: 8.4 µM | IC50 (HepG2): 14.8 µM | IC50 (SK-OV-3): 17.7 µM | IC50 (HL60/ADR): 7 µM | IC50 (NCI-H460): 11.2 µM | IC50 [4]: 6.6 µM | IC50 (Malme-3M): 8.9 µM | IC50 (MCF7 [5]): 8.4 µM | IC50 (MDA-MB-231): 10.8 µM | IC50 (K562): 7.2 µM | IC50 (OVCAR-3): 14.3 µM | IC50 (KARPAS-299): 10 µM | IC50 [6]: 18.5 µM | IC50 (Toledo): 5.2 µM | IC50 (Raji): 16.1 µM | IC50 (A-431): 7.2 µM | IC50 (HT-29): 10.5 µM | IC50 (A20): 13 µM | IC50 (CCRF-CEM): 7.6 µM | IC50 (Daudi): 6.6 µM | IC50 at 4 h [7]: 151 µM | IC50 (HCT-116): 7.6 µM | IC50 (SU-DHL-1): 4.6 µM | IC50 (A549): 10.3 µM | IC50 (MCF7 [8]): 6.8 µM | IC50 (T47D): 4.2 µM | IC50 (U-937): 3.8 µM | IC50 (COLO 205): 4.9 µM | IC50 (PANC-1): 10.8 µM | IC50 (NAMALVA): 8.5 µM | IC50 (SK-MEL-2): 13.4 µM | IC50 (HL-60): 6.1 µM | IC50 (SK-HEP1): 12.6 µM

NCCCC[C@H](NC(=O)[C@H](Cc1c[nH]c2ccccc12)NC(=O)[C@H](CCCCN)NC(=O)[C@H](CCCCN)NC(=O)C(NC(=O)[C@H](Cc1c[nH]c2ccccc12)NC(=O)[C@H](CCCCN)NC(=O)[C@H](CCCCN)NC(=O)[C@@H](N)Cc1c[nH]c2ccccc12)C(c1ccccc1)c1ccccc1)C(N)=O (stereo partly specified) (H-WKKW[ξDip]KKWK-NH2)
IC50 [1]: 6.5 µM | IC50 (CEM-VLB): 5.3 µM | IC50 (RPMI-8226): 6 µM | IC50 (A498): 13.9 µM | IC50 at 4 h [2]: 55.5 µM | IC50 [3]: 9.5 µM | IC50 (HepG2): 20.1 µM | IC50 (SK-OV-3): 18.1 µM | IC50 (HL60/ADR): 10.5 µM | IC50 (NCI-H460): 9 µM | IC50 [4]: 6.4 µM | IC50 (Malme-3M): 12.4 µM | IC50 (MCF7 [5]): 11 µM | IC50 (MDA-MB-231): 13 µM | IC50 (K562): 8.2 µM | IC50 (OVCAR-3): 13.9 µM | IC50 (KARPAS-299): 11.6 µM | IC50 [6]: 17.3 µM | IC50 (Toledo): 7.7 µM | IC50 (Raji): 12.5 µM | IC50 (A-431): 11.7 µM | IC50 (HT-29): 11 µM | IC50 (A20): 16 µM | IC50 (CCRF-CEM): 7.8 µM | IC50 (Daudi): 8.1 µM | IC50 at 4 h [7]: 122 µM | IC50 (HCT-116): 10.3 µM | IC50 (SU-DHL-1): 7.3 µM | IC50 (A549): 10.4 µM | IC50 (MCF7 [8]): 8.9 µM | IC50 (T47D): 4.8 µM | IC50 (U-937): 5.3 µM | IC50 (COLO 205): 8.7 µM | IC50 (PANC-1): 17.1 µM | IC50 (NAMALVA): 7.1 µM | IC50 (SK-MEL-2): 18.4 µM | IC50 (HL-60): 8 µM | IC50 (SK-HEP1): 15.6 µM
